Tests used:
AMML = test: Compound was tested for the inhibition of AMML (acute myelomonocytic leukemia); assay type: functional, cell-based; conditions: Homo sapiens
How it was run: (§1)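 Human leukemia and solid tumor cells in culture were exposed to compound for 48 h. Viability was scored by trypan blue dye exclusion. IC50 (50% inhibition) was estimated from response curves of three separate experiments.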

CML/BC = test: Compound was tested for the inhibition of CML/BC(chronic myeloid leukemia, blast crisis); assay type: functional, cell-based; conditions: Homo sapiens; how it was run: as §1
Glioblastoma cell line = test: Compound was tested for the inhibition of glioblastoma; assay type: functional, cell-based; conditions: Homo sapiens; how it was run: as §1
HL-60 = test: Compound was tested for the inhibition of human HL60 Leukemia; assay type: functional, cell-based; how it was run: as §1
NSCLC = test: Compound was tested for the inhibition of non- small cell lung cancer; assay type: functional, cell-based; conditions: Homo sapiens; how it was run: as §1
[1] = test system: Small cell lung cancer cell line; test: Compound was tested for the inhibition of small cell lung cancer; assay type: functional, cell-based; conditions: Homo sapiens; how it was run: as §1
P388 [2] = test: Antitumor activity was determined against the ip implanted P388 leukemia in mice by percent increase in life span at 60 mg/kg (1-5qd treatment schedule) dosage; assay type: functional, Mus musculus; conditions: route intraperitoneal
How it was run: (§2)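 DBA/2J mice, 23-33 g, in groups of 6, were inoculated ip with 1×10^6 P388 cells on day 0. Dosing was ip from 24 h on the stated schedules, in 0.9% NaCl with 0.5% Tween-80 (sonicated solution or suspension). Survival was followed daily until death or 45 days. Median T/C was calculated from survivors per NCI protocols, with ILS = (T/C − 1) × 100.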

P388 [3] = test: Antitumor activity was determined against the ip implanted P388 leukemia in mice by percent median survival rate (treated/control) at 133 mg/kg (treatment of 1,5,9qd schedule) dosage; >45.0/11.5; assay type: functional, Mus musculus; conditions: route intraperitoneal
P388 [4] = test: Antitumor activity was determined against the ip implanted P388 leukemia in mice by percent median survival rate (treated/control) at 300 mg/kg (1 qd treatment schedule) dosage; >45.0/11.0; assay type: functional, Mus musculus; conditions: route intraperitoneal
P388 [5] = test: Antitumor activity was determined against the ip implanted P388 leukemia in mice by 45-day survivors in mice at 300 mg/kg (1 qd treatment schedule) dosage; assay type: functional, Mus musculus; conditions: route intraperitoneal; how it was run: as §2
P388 [6] = test: Antitumor activity was determined against the ip implanted P388 leukemia in mice by 45-day survivors in mice at 60 mg/kg (1-5qd treatment schedule) dosage; assay type: functional, Mus musculus; conditions: route intraperitoneal; how it was run: as §2
P388 [7] = test: Antitumor activity was determined against the ip implanted P388 leukemia in mice by percent median survival rate (treated/control) at 60 mg/kg (1-5qd treatment schedule) dosage; >45.0/11.5; assay type: functional, Mus musculus; conditions: route intraperitoneal
P388 [8] = test: Antitumor activity against ip implanted P388 leukemia in mice expressed as active dose range (1,5,9qd treatment schedule) required to produce increase in life span by >25% was determined; Range is 100-167; assay type: functional, Mus musculus
How it was run: (§3)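 P388 leukemia: 1 × 10^6 cells were given ip on day 0 to DBA/2J mice, groups of 6 (23-33 g). Treatment was ip from 24 h after inoculation, vehicle 0.9% NaCl with 0.5% Tween-80. Mice were observed daily until death or 45 days. Median survival T/C was calculated from survivors per NCI protocols, and ILS = (T/C − 1) × 100. Active range means doses giving ILS ≥25%; optimal dose means greatest ILS.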

P388 [9] = test: Antitumor activity against ip implanted P388 leukemia in mice expressed as active dose range (1-5qd treatment schedule) required to produce increase in life span by >25% was determined; Range is 40-80; assay type: functional, Mus musculus; how it was run: as §3
P388 [10] = test: Antitumor activity was determined against the ip implanted P388 leukemia in mice by change in […] at 133 mg/kg (treatment of 1,5,9qd schedule) dosage; assay type: functional, Mus musculus; conditions: route intraperitoneal
How it was run: (§4)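 P388 leukemia, 1×10^6 cells implanted ip on day 0 into DBA/2J mice, groups of 6 (wt 23-33 g). Dosing ip started 24 h post-inoculation, vehicle 0.9% NaCl containing 0.5% Tween-80. Animals were observed daily until death or 45 days. Outputs were weight change, median survival T/C from survivors per NCI protocols, and %ILS = (T/C − 1) × 100.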

P388 [11] = test: Antitumor activity was determined against the ip implanted P388 leukemia in mice by change in […] at 300 mg/kg (1 qd treatment schedule) dosage; assay type: functional, Mus musculus; conditions: route intraperitoneal; how it was run: as §4
P388 [12] = test: Antitumor activity was determined against the ip implanted P388 leukemia in mice by change in […] at 60 mg/kg (1-5qd treatment schedule) dosage; assay type: functional, Mus musculus; conditions: route intraperitoneal; how it was run: as §4
P388 [13] = test: Antitumor activity was determined against the ip implanted P388 leukemia in mice by percent increase in life span at 133 mg/kg (treatment of 1,5,9qd schedule) dosage; assay type: functional, Mus musculus; conditions: route intraperitoneal; how it was run: as §2
P388 [14] = test: Antitumor activity was determined against the ip implanted P388 leukemia in mice by range in survival days at 300 mg/kg (1 qd treatment schedule) dosage; Range is 39->45; assay type: functional, Mus musculus; conditions: route intraperitoneal
P388 [15] = test: Antitumor activity was determined against the ip implanted P388 leukemia in mice by 45-day survivors in mice at 133 mg/kg (treatment of 1,5,9qd schedule) dosage; assay type: functional, Mus musculus; conditions: route intraperitoneal; how it was run: as §2
P388 [16] = test: Antitumor activity was determined against the ip implanted P388 leukemia in mice by percent increase in life span at 300 mg/kg (1 qd treatment schedule) dosage; assay type: functional, Mus musculus; conditions: route intraperitoneal; how it was run: as §2
P388 [17] = test: Antitumor activity against the ip implanted P388 leukemia in mice expressed as optimal dose (1,5,9qd treatment schedule) required to produce greatest increase in life span was determined; assay type: functional, Mus musculus; parameters: unit: mg/kg; how it was run: as §3
P388 [18] = test: Antitumor activity against the ip implanted P388 leukemia in mice expressed as optimal dose (1-5qd treatment schedule) required to produce greatest increase in life span was determined; assay type: functional, Mus musculus; parameters: unit: mg/kg; how it was run: as §3
P388 [19] = test: Antitumor activity against the ip implanted P388 leukemia in mice expressed as optimal dose (1 qd treatment schedule) required to produce greatest increase in life span was determined; assay type: functional, Mus musculus; how it was run: as §3
P388 [20] = test: Antitumor activity against ip implanted P388 leukemia in mice expressed as active dose range (1 qd treatment schedule) required to produce increase in life span by >25% was determined; Range is 200-400; assay type: functional, Mus musculus; how it was run: as §3

Question: Which IC50 (AMML) does the source give for `CCCCCCCCCCCCCCCCCCOCC(COP(=O)([O-])OCC[N+](C)(C)C)OC.Nc1ccn([C@@H]2O[C@H](CO)[C@@H](O)[C@@H]2O)c(=O)n1` (stereo not given) here?
Answer: 1.35 µM

Question: And the IC50 (CML/BC)?
Answer: 0.25 µM

Question: What about the IC50 (Glioblastoma cell line) of the same compound?
Answer: 27 µM

Question: What about the IC50 (HL-60) of the same compound?
Answer: 0.26 µM

Question: What about the IC50 (NSCLC) of the same compound?
Answer: 34 µM

Question: And the IC50 [1]?
Answer: 38 µM

Question: With `CCCCCCCCCCCCCCCC(=O)OCC(COP(=O)(O)OP(=O)(O)OC[C@H]1O[C@@H](n2ccc(N)nc2=O)[C@@H](O)[C@@H]1O)OC(=O)CCCCCCCCCCCCCCC` (mixture of isomers) as the compound, how does the ILS (P388 [2]) read?
Answer: >291

Question: And the T/C (P388 [3])?
Answer: >45%

Question: What about the T/C (P388 [4]) of the same compound?
Answer: >45%

Question: What about the Survivors (P388 [5]) of the same compound?
Answer: 4

Question: And the Survivors (P388 [6])?
Answer: 6

Question: And the T/C (P388 [7])?
Answer: >45%

Question: And the Active dose range (P388 [8])?
Answer: 100 mg/kg/day

Question: And the Active dose range (P388 [9])?
Answer: 40 mg/kg/day

Question: What about the Weight change (P388 [10]) of the same compound?
Answer: 0.37 g mouse-1

Question: And the Weight change (P388 [11])?
Answer: -1.7 g mouse-1

Question: And the Weight change (P388 [12])?
Answer: -3.27 g mouse-1

Question: And the ILS (P388 [13])?
Answer: >291

Question: And the Range (P388 [14])?
Answer: 39

Question: What about the Survivors (P388 [15]) of the same compound?
Answer: 6

Question: What about the ILS (P388 [16]) of the same compound?
Answer: >309

Question: And the Optimal dose (P388 [17])?
Answer: 133 mg

Question: What about the Optimal dose (P388 [18]) of the same compound?
Answer: 60 mg

Question: And the Optimal dose (P388 [19])?
Answer: 300 mg/kg/day

Question: And the Active dose range (P388 [20])?
Answer: 200 mg/kg/day
